Screening data: PubChem BioAssay, several laboratories
TAAR1 ag – human TAAR1 agonism. Q96RJ0. CHO RD-HGA16 TAAR1, Fluo-8 calcium fluorescence; vehicle wells 0%, saturating PEA agonist 100%. activation, % at 3 µM. hit rate 0.99% among 360,000. AID 624467;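 active = activation above the mean activation of all test compounds in the run plus 3 SD, cut at about 38% in these data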
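Repeats: no replicates (n 1) | Material: CHO-derived RD-HGA16 cells with stable Gα16 and human TAAR1 | Technique: Kinetic Fluo-8 calcium fluorescence | Schedule: 17-24 h seeding, 75 min 37 °C dye, 30 min RT | Evaluation: % activation from peak over basal fluorescence ratio, DMSO-to-PEA scaled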
TAAR1 antag – antagonists of human TAAR1; Q96RJ0; CHO RD-HGA16 TAAR1, Fluo-8 calcium fluorescence, antagonist; inhibition, % at 3 µM; hit rate 1.5% among 360,000;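 active = inhibition above a per-plate cutoff, the mean inhibition of test compounds on that plate plus 3 SD, cut at about 49% in these data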;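 note: 0% = DMSO plus EC80 beta-PEA response and 100% = DMSO alone without agonist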
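System: RD-HGA16 CHO cells with stable hTAAR1 and Gα16 | Probe or stimulus: EC80 β-phenethylamine stimulus | Dosing: 3 µM, single point | Times: Dye loading 75 min at 37 °C, then 30 min room temperature | Measured by: Fluo-8 calcium-sensitive fluorescence | Read-out basis: % inhibition of agonist calcium response | Replicates: n of 1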
CHO parental Ca – signal in parental CHO cells, OX1R antagonist counter-screen; parental CHO-K1, ATP-induced calcium, Fluo-8 fluorescence; inhibition, % at 5.6 µM; hit rate 0.63% among 330,000;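 active = inhibition above that plate's mean sample inhibition plus 3 SD, cut at about 26% in these data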;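 note: 0% = ATP-challenged DMSO wells and 100% = DMSO wells without ATP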
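Assay system: untransfected parental CHO cell line. Also added: ATP agonist challenge. Dosing: one dose, 5.6 µM nominal. Measured by: Fluo-8 fluorescence. Read-out: % inhibition. Benchmarks: ATP wells versus no-ATP DMSO wells. Repeats: no replicates.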
OX1R antag-1 – blocks the human orexin 1 receptor | O43613 | CHO/OX1R cells, Fluo-8 calcium fluorescence, orexin A | inhibition, % at 5 µM | hit rate 0.43% among 330,000;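 active = inhibition above its plate's threshold, mean inhibition of all tested compounds on the plate plus 3 SD, cut at about 37% in these data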;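 note: 0% = orexin A challenge wells and 100% = SB-334867-A antagonist wells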
Target sequence (O43613 whole entry, looked up): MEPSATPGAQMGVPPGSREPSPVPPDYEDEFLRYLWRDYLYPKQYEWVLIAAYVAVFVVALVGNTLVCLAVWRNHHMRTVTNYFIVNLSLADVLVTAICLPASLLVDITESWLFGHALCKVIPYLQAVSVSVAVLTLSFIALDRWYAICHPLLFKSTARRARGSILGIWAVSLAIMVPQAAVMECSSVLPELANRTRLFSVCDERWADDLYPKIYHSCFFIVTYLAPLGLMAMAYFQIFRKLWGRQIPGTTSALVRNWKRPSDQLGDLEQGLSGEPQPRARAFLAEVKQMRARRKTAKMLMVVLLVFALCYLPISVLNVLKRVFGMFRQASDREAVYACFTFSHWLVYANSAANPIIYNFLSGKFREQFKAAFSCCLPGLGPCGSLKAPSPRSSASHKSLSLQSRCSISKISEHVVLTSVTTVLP
NTR1 agonist – activates human neurotensin receptor 1. hit rate 0.17% among 330,000. P30989. NTR1-U2OS beta-arrestin-GFP spot imaging, agonist mode. activation, % at 20 µM;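 active = activation at or above 40% of the spot to cytoplasm intensity ratio, with at least 20 cells analyzed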;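 note: 0% = DMSO without peptide and 100% = 100 nM NTR1 peptide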
OX1R antag-2 – antagonists of human orexin 1 receptor (OX1R); O43613; OX1R-expressing cells, FRET antagonist read-out; inhibition, % at 6.6 µM; hit rate 1.8% among 330,000; in the data active = inhibition mostly above about 38%, no sharp cut-off; inactive = mostly below about 40%;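 note: 0% = agonist challenge alone and 100% = reference antagonist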
Starred values were filed as active, the others as inactive. An excerpt weighted towards active compounds, which were near 4% of everything screened.

For Cc1n[nH]c(=S)n1/N=C/c1ccc(-c2ccccc2[N+](=O)[O-])o1 the results were TAAR1 ag 8.7, TAAR1 antag 4.3, CHO parental Ca -9.7, OX1R antag-1 -20.3, NTR1 agonist 1.1 and OX1R antag-2 68.1*.
For C[C@@H](CO)NC(=O)c1[nH]cnc1C(=O)Nc1ccccc1 the results were TAAR1 ag 3.2 and TAAR1 antag -7.4.
Screening N#Cc1cc(Nc2c(N)nc[nH]c2=O)c([N+](=O)[O-])cc1C#N returned TAAR1 ag -0.8, TAAR1 antag -0.9, CHO parental Ca 2.3, OX1R antag-1 3.5, NTR1 agonist -0.5 and OX1R antag-2 48.1*.
O=C(/C=C/c1ccc([N+](=O)[O-])cc1)N1CCN(Cc2ccccc2)CC1 was read as TAAR1 ag 1.8, TAAR1 antag -1.6, CHO parental Ca 3.7, OX1R antag-1 -6.4, NTR1 agonist -0.9 and OX1R antag-2 37.5.
Screening COc1cc(CCC(=O)Nc2ccc(S(=O)(=O)N3CCCC3)cc2)cc(OC)c1OC returned TAAR1 ag 7.1, TAAR1 antag -21.7, CHO parental Ca -20.1, OX1R antag-1 -33.8, NTR1 agonist -0.2 and OX1R antag-2 -0.2.
For c1ccc(COCCN2CCN(CCOCc3ccccc3)CC2)cc1 the results were CHO parental Ca -4.2, OX1R antag-1 -20.9, NTR1 agonist 1.2 and OX1R antag-2 8.9.
COc1ccc(N2CCN(c3nc(Nc4ccc(C)c(F)c4)nc(N4CCCC4)n3)CC2)cc1 was read as TAAR1 ag -0.5, TAAR1 antag -19.1, CHO parental Ca -3.8, OX1R antag-1 -13.6, NTR1 agonist 0.0 and OX1R antag-2 9.7.
For Cc1ccnc(NS(=O)(=O)c2cccc3nsnc23)c1 the results were TAAR1 ag 2.9, TAAR1 antag -18.9, CHO parental Ca -8.5, OX1R antag-1 3.9, NTR1 agonist 0.0 and OX1R antag-2 127.0*.
`Cn1c(=O)c2c(-c3ccccc3)n(-c3ccccc3Br)cc2n(C)c1=O` gave TAAR1 ag 7.0 and TAAR1 antag 52.7*.
`CCOc1cc(CNCCO)cc(Br)c1OCc1ccc(Cl)cc1Cl` gave TAAR1 ag 11.2, TAAR1 antag -4.4, CHO parental Ca 18.9, OX1R antag-1 40.5*, NTR1 agonist 6.0 and OX1R antag-2 -7.3.
For S=C(NCCC(c1ccccc1)c1ccccc1)Nc1ccccc1Cl the results were TAAR1 ag 7.5, TAAR1 antag 50.0*, CHO parental Ca -23.7, OX1R antag-1 -1.7, NTR1 agonist 3.7 and OX1R antag-2 45.6.
COC(=O)[C@]12C[C@H](CC(=O)NCc3ccccc3)C(=O)N(Cc3ccc4c(c3)OCO4)C1=C[C@H](COCc1ccccc1)O[C@@H]2C was read as TAAR1 ag 0.3 and TAAR1 antag 6.3.
For C[C@H]1CN(C(=O)OC(C)(C)C)CCN1c1ccc(N2CC[C@@H](O)C2)c(C#N)c1 the results were TAAR1 ag 4.9 and TAAR1 antag -7.4.
COc1ccc(CC(N)c2csc(NC(=O)Nc3ccccc3Cc3ccccc3)n2)cc1 (stereo not given) was read as TAAR1 ag 36.8 and TAAR1 antag 42.0.
For N=c1c(C(=O)NCC2CCCO2)cc2c(=O)n3ccccc3nc2n1Cc1cccnc1 (stereo not given) the results were TAAR1 ag 0.3, TAAR1 antag -0.5, CHO parental Ca 2.1, OX1R antag-1 -2.6, NTR1 agonist -2.1 and OX1R antag-2 73.0*.
`O=C(Nc1cc(F)ccc1F)C1CCCN1S(=O)(=O)c1cccc2nsnc12` (stereo not given) gave TAAR1 ag 2.8, TAAR1 antag -13.2, CHO parental Ca -17.1, OX1R antag-1 -12.1, NTR1 agonist -0.4 and OX1R antag-2 69.6*.
For CC(C)n1c(=NC(=O)c2ccco2)c(C#N)cc2c(=O)n3ccccc3cc21 the results were TAAR1 ag 5.3, TAAR1 antag -9.0, CHO parental Ca -9.7, OX1R antag-1 -23.8, NTR1 agonist -0.7 and OX1R antag-2 54.4*.
COc1cc(C(=O)NC(=S)NNC(=O)c2ccc3c(c2)OCO3)cc(OC)c1OC was read as TAAR1 ag 52.0*, TAAR1 antag -11.6, CHO parental Ca -12.4, OX1R antag-1 -20.2, NTR1 agonist 2.0 and OX1R antag-2 16.7.
For CCOc1ccccc1NC(=O)N1CCc2ccccc2C1 the results were TAAR1 ag 41.3*, TAAR1 antag 4.3, CHO parental Ca -21.2, OX1R antag-1 -28.9, NTR1 agonist 0.6 and OX1R antag-2 28.8.
For COc1ccc2c(c1)[C@@]1(OCCC=C[C@H]1C)C(=O)N2Cc1ccc(Br)cc1 the results were TAAR1 ag 2.0 and TAAR1 antag 15.2.
Screening Cc1ccc(OC(=O)c2ccc([N+](=O)[O-])cc2Cl)cn1 returned TAAR1 ag 2.3, TAAR1 antag -4.9, CHO parental Ca 4.5, OX1R antag-1 -20.7, NTR1 agonist 1.0 and OX1R antag-2 5.2.
`C[C@@H]1CNC(=O)c2c(C(=O)Nc3ccc(CNC(=O)OC(C)(C)C)cc3)ncn21` gave TAAR1 ag 13.1 and TAAR1 antag 50.5*.
Screening CC1CCCC(NC(=O)COC(=O)c2ccc([N+](=O)[O-])s2)C1C (stereo not given) returned TAAR1 ag 3.6, TAAR1 antag -7.0, CHO parental Ca 2.2, OX1R antag-1 12.2, NTR1 agonist 0.2 and OX1R antag-2 44.1*.
For Nc1nc(CSC(=S)N2CCCCC2)nc(Nc2ccccc2)n1 the results were TAAR1 ag 15.9, TAAR1 antag 9.9, CHO parental Ca -21.7, OX1R antag-1 10.7, NTR1 agonist -1.8 and OX1R antag-2 69.2*.
`O=C(O)CNc1nc(Cl)ccc1[N+](=O)[O-]` gave TAAR1 ag 2.0, TAAR1 antag 3.4, CHO parental Ca -0.7, OX1R antag-1 -9.6, NTR1 agonist 0.4 and OX1R antag-2 64.0*.
COCC(=O)Nc1ccc2c(c1)[C@@H]1C[C@H](CC(=O)OC)O[C@H](CO)[C@@H]1O2 was read as TAAR1 ag 6.6 and TAAR1 antag 3.5.
For O=C1c2cccc3c([N+](=O)[O-])ccc(c23)C(=O)N1c1nccs1 the results were TAAR1 ag -3.2, TAAR1 antag 44.6, CHO parental Ca 13.7, OX1R antag-1 19.9, NTR1 agonist -2.8 and OX1R antag-2 61.9*.
